Converted amounts (≈) assume the structure as drawn. The source made the active and inactive calls. The rule behind the calls is not given here.
What was measured:
Toxoplasma gondii [1] = test: Antiparasitic activity against clindamycin-resistant Toxoplasma gondii 4 infected in HFF assessed as reduction of ycf24/UPRT genes copy number ratio at 0.1 uM treated for 48 hrs after 6 hrs infection followed by reinoculated into fresh HFF monolayers measured after 48 hrs by RT-PCR analysis; assay type: functional
Method in brief: (§1)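 Tachyzoites were seeded on confluent HFF monolayers in 6-well plates at 2×10^5 per well, in DMEM with 10% FBS and 1% PS at 37 °C, 5% CO2. After 6 h pre-infection, the medium was replaced with medium containing compound for 42 h. Released parasites were reinoculated into fresh HFF without drug for 48 h, collected by centrifugation, and measured by qPCR as the ratio of plastid ycf24 to nuclear UPRT copies. At least triplicate.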

Toxoplasma gondii [2] = test: (§2) Antiparasitic activity against clindamycin-resistant Toxoplasma gondii 4 infected in HFF assessed as reduction of ycf24/UPRT genes copy number ratio at 1 uM treated for 48 hrs immediately after infection followed by reinoculated into fresh HFF monolayers measured after 48 hrs by RT-PCR analysis; assay type: functional
Method in brief: (§3)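 Tachyzoites were seeded on confluent HFF in 6-well plates at 2×10^5 per well, in DMEM with 10% FBS and 1% PS at 37 °C, 5% CO2. Harvested tachyzoites were reinoculated into fresh HFF without drug for a second cycle. Parasites were pelleted by centrifugation and the plastid ycf24 to nuclear UPRT copy ratio was read by qPCR (40 cycles, 94 °C 3 s / 60 °C 30 s). At least triplicate.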

Toxoplasma gondii [3] = test: as §2, with “against green fluorescent protein expressing […] deficient” for “against clindamycin-resistant”, “gondii RH” for “gondii 4”; assay type: functional; method in brief: as §3
Toxoplasma gondii [4] = test: Antiparasitic activity against green fluorescent protein expressing […] deficient Toxoplasma gondii RH infected in HFF assessed as decrease in density of parasitophorous vacuoles at 10 uM treated 6 hrs after infection measured after 24 hrs by microscopic analysis; assay type: functional, organism-based
Method in brief: (§4)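 GFP T. gondii RHΔhxgprt in HFF, compound (10 μM) added either with the inoculum ("0h") or after 6 h pre-infection and washing ("6h"); vacuoles per microscope field scored at 24 h, at least 20 random fields from each of three experiments.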

Toxoplasma gondii [5] = test: Antiparasitic activity against green fluorescent protein expressing […] deficient Toxoplasma gondii RH infected in HFF assessed as parasite doubling time at 5 to 50 uM treated immediately after infection measured after 48 hrs; assay type: functional
Method in brief: (§5)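 HFF were grown on glass coverslips in 12-well plates and infected with 2×10^4 GFP tachyzoites per well. Compound was added with the inoculum; the first cycle ran 48 h, and the second cycle ran in fresh HFF without drug. Parasites per vacuole were counted by fluorescence microscopy, at least 50 random vacuoles per well, to derive doubling time. Three independent experiments.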

HFF = test: Cytotoxicity against HFF after 48 hrs by MTS assay; assay type: cell-based; details: human
Method in brief: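 Low-passage HFF seeded in 96-well plates and incubated 24h at 37 °C, then exposed to varying macrolide concentrations for 2 days; medium replaced with fresh medium plus MTS, 4h at 37 °C, absorbance 490 nm; CC50 = dose reducing viability by 50%.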

Toxoplasma gondii [6] = test: Antiparasitic activity against yellow fluorescent protein expressing Toxoplasma gondii 2F-1 treated 6 hrs after infection for 42 hrs followed by reinoculated into fresh HFF monolayers measured after 48 hrs; assay type: functional, organism-based
Method in brief: (§6)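 Two-cycle protocol in HFF at 37 °C, 5% CO2, DMEM with 10% FBS. "0h": compound added with parasites, 48 h. "6h": parasites pre-incubated 6 h, uninvaded parasites removed, fresh medium with compound added, 42 h. Released tachyzoites were then harvested, purified and inoculated into fresh HFF without compound for the 2nd cycle. At least triplicate.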

Toxoplasma gondii [7] = test: Antiparasitic activity against green fluorescent protein expressing hwgprt deficient Toxoplasma gondii RH infected in HFF at 5 to 50 uM treated immediately after infection measured after 48 hrs; assay type: functional, organism-based
Method in brief: (§7)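 GFP-expressing RHΔhxgprt tachyzoites were grown on HFF on glass coverslips in 12-well plates (2×10^4/well). Compound was added either with the parasites ("0h", 48 h) or after a 6 h pre-infection and medium change ("6h", 42 h). Parasites per vacuole were counted by fluorescence microscopy in at least 50 random vacuoles per well. Three independent experiments.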

Toxoplasma gondii [8] = test: Antiparasitic activity against yellow fluorescent protein expressing Toxoplasma gondii 2F-1 infected in HFF treated 6 hrs after infection measured after 48 hrs; assay type: functional, organism-based
Toxoplasma gondii [9] = test: Antiparasitic activity against yellow fluorescent protein expressing Toxoplasma gondii 2F-1 treated immediately after infection for 48 hrs followed by reinoculated into fresh HFF monolayers measured after 48 hrs; assay type: functional, organism-based; details: 2F-1, 48 h; method in brief: as §6
Toxoplasma gondii [10] = test: Antiparasitic activity against green fluorescent protein expressing hwgprt deficient Toxoplasma gondii RH infected in HFF assessed as reduction of ycf24/UPRT genes copy number ratio at 10 uM treated for 42 hrs starting 6 hrs after infection followed by reinoculated into fresh HFF monolayers measured after 48 hrs by RT-PCR analysis
Toxoplasma gondii [11] = test: Antiparasitic activity against green fluorescent protein expressing […] deficient Toxoplasma gondii RH assessed as parasite doubling time at 5 to 50 uM treated immediately after infection for 48 hrs followed by reinoculated into fresh HFF monolayers measured after 48 hrs; assay type: functional; method in brief: as §5
Toxoplasma gondii [12] = test: Antiparasitic activity against clindamycin-resistant Toxoplasma gondii 4 infected in HFF assessed as reduction of ycf24/UPRT genes copy number ratio at 1 uM treated for 48 hrs after 6 hrs infection followed by reinoculated into fresh HFF monolayers measured after 48 hrs by RT-PCR analysis; assay type: functional
Toxoplasma gondii [13] = test: Antiparasitic activity against green fluorescent protein expressing […] deficient Toxoplasma gondii RH infected in HFF at 5 to 50 uM treated 6 hrs after infection measured after 48 hrs; assay type: functional, organism-based; method in brief: as §7
Toxoplasma gondii [14] = test: Antiparasitic activity against clindamycin-resistant Toxoplasma gondii 4 infected in HFF assessed as reduction of ycf24/UPRT genes copy number ratio at 10 uM treated for 48 hrs immediately after infection followed by reinoculated into fresh HFF monolayers measured after 48 hrs by RT-PCR analysis; assay type: functional
Method in brief: as §3, with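 “CO2. Compound was added together with the parasite inoculum, and cultures ran 48 h.” for “CO2.”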

Bacillus subtilis = test: Antibacterial activity against Bacillus subtilis; assay type: functional
Toxoplasma gondii [15] = test: Antiparasitic activity against green fluorescent protein expressing […] deficient Toxoplasma gondii RH infected in HFF assessed as decrease in density of parasitophorous vacuoles at 10 uM treated immediately after infection measured after 24 hrs by microscopic analysis; assay type: functional, organism-based; method in brief: as §4
Toxoplasma gondii [16] = test: Antiparasitic activity against green fluorescent protein expressing hwgprt deficient Toxoplasma gondii RH infected in HFF at 5 to 50 uM treated immediately after infection measured after 48 hrs followed by reinoculated into fresh HFF monolayers measured after 48 hrs; assay type: functional, organism-based
Toxoplasma gondii [17] = test: Antiparasitic activity against green fluorescent protein expressing hwgprt deficient Toxoplasma gondii RH infected in HFF assessed as reduction of ycf24/UPRT genes copy number ratio at 10 uM […] followed by reinoculated into fresh HFF monolayers measured after 48 hrs by RT-PCR analysis; assay type: functional
Toxoplasma gondii [18] = test: Antiparasitic activity against Toxoplasma gondii 2F-1 expressing yellow fluorescent protein infected in HFF after 4 days; assay type: functional, organism-based; details: 2F-1, 96 h
Toxoplasma gondii [19] = test: Antiparasitic activity against yellow fluorescent protein expressing Toxoplasma gondii 2F-1 infected in HFF treated immediately after infection measured after 48 hrs; assay type: functional, organism-based; details: 2F-1, 48 h
Toxoplasma gondii [20] = test: Antiparasitic activity against clindamycin-resistant Toxoplasma gondii 4 infected in HFF assessed as reduction of ycf24/UPRT genes copy number ratio at 0.1 uM treated for 48 hrs immediately after infection followed by reinoculated into fresh HFF monolayers measured after 48 hrs by RT-PCR analysis; assay type: functional
Method in brief: as §3, with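 “CO2. Compound was added together with the parasite inoculum, and cultures ran 48 h.” for “CO2.”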

Toxoplasma gondii [21] = test: Antiparasitic activity against clindamycin-resistant Toxoplasma gondii 4 infected in HFF assessed as reduction of ycf24/UPRT genes copy number ratio at 10 uM treated for 48 hrs after 6 hrs infection followed by reinoculated into fresh HFF monolayers measured after 48 hrs by RT-PCR analysis; assay type: functional; method in brief: as §1
Toxoplasma gondii [22] = test: Antiparasitic activity against green fluorescent protein expressing […] deficient Toxoplasma gondii RH infected in HFF at 5 to 50 uM treated 6 hrs after infection measured after 48 hrs followed by reinoculated into fresh HFF monolayers measured after 48 hrs; assay type: functional, organism-based; method in brief: as §7
Toxoplasma gondii [23] = test: (§8) Antiparasitic activity against green fluorescent protein expressing hwgprt deficient Toxoplasma gondii RH infected in HFF assessed as reduction of ycf24/UPRT genes copy number ratio at 0.1 uM treated for 48 hrs after 6 hrs infection followed by reinoculated into fresh HFF monolayers measured after 48 hrs by RT-PCR analysis; assay type: functional; method in brief: as §1
Toxoplasma gondii [24] = test: as §8, with “1” for “0.1”; assay type: functional
Toxoplasma gondii [25] = test: (§9) Antiparasitic activity against green fluorescent protein expressing […] deficient Toxoplasma gondii RH infected in HFF assessed as reduction of ycf24/UPRT genes copy number ratio at 0.1 uM treated for 48 hrs immediately after infection followed by reinoculated into fresh HFF monolayers measured after 48 hrs by RT-PCR analysis; assay type: functional
Method in brief: as §3, with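 “CO2. Compound was added together with the parasite inoculum, and cultures ran 48 h.” for “CO2.”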

Toxoplasma gondii [26] = test: Antiparasitic activity against clindamycin-resistant Toxoplasma gondii 4 infected in HFF assessed as reduction of ycf24/UPRT genes copy number ratio at 5 uM treated for 48 hrs immediately after infection followed by reinoculated into fresh HFF monolayers measured after 48 hrs by RT-PCR analysis; assay type: functional, organism-based
Method in brief: as §3, with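 “CO2. Compound was added together with the parasite inoculum, and cultures ran 48 h.” for “CO2.”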

Toxoplasma gondii [27] = test: as §8, with “5” for “0.1”; assay type: functional, organism-based
Method in brief: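 HFF monolayers infected with RHΔhxgprt (or Clin^R-4) in 6-well plates; after 6 h medium changed and compound present 42 h; at 48 h parasites reinoculated into fresh HFF for 48 h without compound; parasites pelleted at 2,000 rpm 10 min; qPCR (94 °C 20 s, then 40 cycles 94 °C 3 s/60 °C 30 s) plastid ycf24 vs nuclear UPRT copy ratio.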

Toxoplasma gondii [28] = test: as §9, with “5” for “0.1”; assay type: functional, organism-based
Method in brief: as §3, with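 “CO2. Compound was added together with the parasite inoculum, and cultures ran 48 h.” for “CO2.”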

Toxoplasma gondii [29] = test: Antiparasitic activity against clindamycin-resistant Toxoplasma gondii 4 infected in HFF assessed as reduction of ycf24/UPRT genes copy number ratio at 5 uM treated for 48 hrs after 6 hrs infection followed by reinoculated into fresh HFF monolayers measured after 48 hrs by RT-PCR analysis; assay type: functional, organism-based

MIC (Bacillus subtilis)	Compound	Ratio (Toxoplasma gondii [2])	Ratio (Toxoplasma gondii [3])	CC50 (HFF)	IC50 (Toxoplasma gondii [6])	IC50 (Toxoplasma gondii [8])	IC50 (Toxoplasma gondii [9])	Ratio (Toxoplasma gondii [12])	Activity (Toxoplasma gondii [15])	IC50 (Toxoplasma gondii [19])	Ratio (Toxoplasma gondii [24])	further results
0.3 µM (≈ 0.249 µg/mL)	CC[C@H]1OC(=O)[C@H](C)[C@@H](O[C@H]2C[C@@](C)(OC)[C@@H](O)[C@H](C)O2)[C@H](C)[C@@H](O[C@@H]2O[C@H](C)C[C@H](N(C)C)[C@H]2O)[C@](C)(O)C[C@@H](C)CN(CC2CCCCC2)[C@H](C)[C@@H](O)[C@]1(C)O	–	–	36 µM	0.6 µM	12 µM	0.6 µM	–	Active	7 µM	–	–
–	CCc1nc(N)nc(N)c1-c1ccc(Cl)cc1 [PYRIMETHAMINE]	27	29	–	–	–	–	23	–	–	22	–
–	SPIRAMYCIN	–	–	–	–	–	–	–	–	–	–	Ratio (Toxoplasma gondii [26]): 8; Ratio (Toxoplasma gondii [27]): 5; Ratio (Toxoplasma gondii [28]): 8; Ratio (Toxoplasma gondii [29]): 3
0.6 µM (≈ 0.512 µg/mL)	CC[C@H]1OC(=O)[C@H](C)[C@@H](O[C@H]2C[C@@](C)(OC)[C@@H](O)[C@H](C)O2)[C@H](C)[C@@H](O[C@@H]2O[C@H](C)C[C@H](N(C)C)[C@H]2O)[C@](C)(O)C[C@@H](C)CN(CCCc2ccccc2)[C@H](C)[C@@H](O)[C@]1(C)O	–	–	33 µM	0.6 µM	8 µM	0.6 µM	–	Active	4 µM	–	–
0.3 µM (≈ 0.253 µg/mL)	CC[C@H]1OC(=O)[C@H](C)[C@@H](O[C@H]2C[C@@](C)(OC)[C@@H](O)[C@H](C)O2)[C@H](C)[C@@H](O[C@@H]2O[C@H](C)C[C@H](N(C)C)[C@H]2O)[C@](C)(O)C[C@@H](C)CN(Cc2ccc(F)cc2)[C@H](C)[C@@H](O)[C@]1(C)O	–	–	31 µM	0.7 µM	9 µM	0.5 µM	–	Active	6 µM	–	–

Compound	MIC (Bacillus subtilis)	Ratio (Toxoplasma gondii [2])	Ratio (Toxoplasma gondii [3])	CC50 (HFF)	IC50 (Toxoplasma gondii [6])	IC50 (Toxoplasma gondii [8])	IC50 (Toxoplasma gondii [9])	Ratio (Toxoplasma gondii [12])	Activity (Toxoplasma gondii [15])	IC50 (Toxoplasma gondii [19])	Ratio (Toxoplasma gondii [24])	further results
CC[C@H]1OC(=O)[C@H](C)[C@@H](O[C@H]2C[C@@](C)(OC)[C@@H](O)[C@H](C)O2)[C@H](C)[C@@H](O[C@@H]2O[C@H](C)C[C@H](N(C)C)[C@H]2O)[C@](C)(O)C[C@@H](C)CN(C)[C@H](C)[C@@H](O)[C@]1(C)O [AZITHROMYCIN]	0.15 µM (≈ 0.112 µg/mL)	8	7	174 µM	0.6 µM	44 µM	0.6 µM	3	inactive	29 µM	3	Ratio (Toxoplasma gondii [1]): 13; Activity (Toxoplasma gondii [4]): inactive; Time (Toxoplasma gondii [5]): 9.5 h; Activity (Toxoplasma gondii [7]): Active; Ratio (Toxoplasma gondii [10]): 10; Time (Toxoplasma gondii [11]): >16 h; Activity (Toxoplasma gondii [13]): Active; Ratio (Toxoplasma gondii [14]): 10; Activity (Toxoplasma gondii [16]): Active; Ratio (Toxoplasma gondii [17]): 3; IC50 (Toxoplasma gondii [18]): 20 µM; Ratio (Toxoplasma gondii [20]): 18; Ratio (Toxoplasma gondii [21]): 4; Activity (Toxoplasma gondii [22]): Active; Ratio (Toxoplasma gondii [23]): 15; Ratio (Toxoplasma gondii [25]): 7

— ChEMBL document CHEMBL1772948, “Chemistry and biology of macrolide antiparasitic agents” (J Med Chem, 2011)
